ChEMBL document CHEMBL4257484, “Membrane-active antimicrobial poly(amino-modified alkyl) β-cyclodextrins synthesized via click reactions” (Medchemcomm, 2018)
Converted amounts (≈) assume the structure as drawn.

What was measured:
[1] = Hemolytic activity in rabbit RBC at 2 uM after 20 mins relative to control; format: ADME, cell-based, Oryctolagus cuniculus, Erythrocyte; details: rabbit red blood cells (erythrocytes), read-out: Activity
Outline: (§1)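 Rabbit erythrocytes suspended in 150 mM NaCl/10 mM Hepes-NaOH, pH 7.4, at 0.5% hematocrit (final) and incubated with compound at 37 °C. The table footnote gives 20 min; the methods section gives 30 min. Hemolysis was read as absorbance at 540 nm, with 50 µM lysolecithin defining 100% hemolysis.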

[2] = test system: Salmonella typhimurium; experiment: Antibacterial activity against drug-sensitive Salmonella typhimurium LT2 after 20 hrs by liquid microdilution method; format: functional, Salmonella enterica subsp. enterica serovar Typhimurium; details: Salmonella enterica, LT2, 20 h
Outline: (§2)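 Two-fold serial dilutions of compound in Mueller–Hinton broth, inoculated with 1 × 10^4 cells and cultured at 37 °C for 20 h in microtiter wells.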

[3] = test system: Enterococcus faecium; experiment: Antibacterial activity against drug-resistant Enterococcus faecium MS29120 after 18 to 20 hrs by agar dilution method; format: functional
Outline: (§3)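 Agar dilution per CLSI. Overnight broth cultures were diluted 100-fold, and one loopful (about 10^5 to 10^4 CFU) was spotted onto agar plates containing the CD. Growth was scored after 18–20 h at 37 °C. MIC values are in µM.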

[4] = Hemolytic activity in rabbit RBC at 5 uM after 20 mins relative to control; format: ADME, cell-based, Oryctolagus cuniculus, Erythrocyte; details: rabbit red blood cells (erythrocytes), read-out: Activity; outline: as §1
[5] = test system: Enterococcus faecalis; experiment: Antibacterial activity against vancomycin-resistant Enterococcus faecalis MS29016 after 18 to 20 hrs by agar dilution method; format: functional; outline: as §3
[6] = test system: Staphylococcus aureus; experiment: Antibacterial activity against methicillin-resistant Staphylococcus aureus MS29202 after 18 to 20 hrs by agar dilution method; format: functional; outline: as §3
[7] = test system: Enterococcus faecalis; experiment: Antibacterial activity against drug-resistant Enterococcus faecalis MS29030 after 18 to 20 hrs by agar dilution method; format: functional; outline: as §3
[8] = test system: Bacillus subtilis; experiment: Antibacterial activity against drug-sensitive Bacillus subtilis 168 after 20 hrs by liquid microdilution method; format: functional; details: subsp. subtilis str. 168, 20 h; outline: as §2
[9] = Hemolytic activity in rabbit RBC at 50 uM after 20 mins relative to control; format: ADME, cell-based, Oryctolagus cuniculus, Erythrocyte; details: rabbit red blood cells (erythrocytes), read-out: Activity; outline: as §1
[10] = Hemolytic activity in rabbit RBC at 20 uM after 20 mins relative to control; format: ADME, cell-based, Oryctolagus cuniculus, Erythrocyte; details: rabbit red blood cells (erythrocytes), read-out: Activity; outline: as §1
[11] = test system: Streptococcus agalactiae; experiment: Antibacterial activity against drug-resistant Streptococcus agalactiae B1 after 18 to 20 hrs by agar dilution method; format: functional; outline: as §3
[12] = test system: Escherichia coli; experiment: Antibacterial activity against drug-sensitive Escherichia coli K-12 W3110 after 20 hrs by liquid microdilution method; format: functional; details: K-12 substr. W3110, 20 h; outline: as §2
[13] = Hemolytic activity in rabbit RBC at 1 uM after 20 mins relative to control; format: ADME, cell-based, Oryctolagus cuniculus, Erythrocyte; details: rabbit red blood cells (erythrocytes), read-out: Activity; outline: as §1
[14] = test system: Staphylococcus aureus; experiment: Antibacterial activity against methicillin-sensitive Staphylococcus aureus FDA 209P after 20 hrs by liquid microdilution method; format: functional; outline: as §2
[15] = test system: Pseudomonas aeruginosa; experiment: Antibacterial activity against drug-sensitive Pseudomonas aeruginosa PAO1 after 20 hrs by liquid microdilution method; format: functional; details: PAO1, 20 h; outline: as §2
[16] = Lipophilicity, log P of the compound; format: physicochemical; details: octanol/water
[17] = Hemolytic activity in rabbit RBC at 10 uM after 20 mins relative to control; format: ADME, cell-based, Oryctolagus cuniculus, Erythrocyte; details: rabbit red blood cells (erythrocytes), read-out: Activity; outline: as §1

Row | SMILES | hemolysis at 20 min, 2 µM [1] | MIC [2] | MIC [3] | hemolysis at 20 min, 5 µM [4] | MIC [5] | MIC [6] | MIC [7] | MIC [8] | hemolysis at 20 min, 50 µM [9] | hemolysis at 20 min, 20 µM [10] | MIC [11] | MIC [12] | hemolysis at 20 min, 1 µM [13] | MIC [14] | MIC [15] | logP [16] | hemolysis at 20 min, 10 µM [17]
1 | NC(CC1CCCCC1)c1cn(C[C@H]2O[C@@H]3O[C@H]4[C@H](O)[C@@H](O)[C@@H](O[C@H]5[C@H](O)[C@@H](O)[C@@H](O[C@H]6[C@H](O)[C@@H](O)[C@@H](O[C@H]7[C@H](O)[C@@H](O)[C@@H](O[C@H]8[C@H](O)[C@@H](O)[C@@H](O[C@H]9[C@H](O)[C@@H](O)[C@@H](O[C@H]2[C@H](O)[C@H]3O)O[C@@H]9Cn2cc(C(N)CC3CCCCC3)nn2)O[C@@H]8Cn2cc(C(N)CC3CCCCC3)nn2)O[C@@H]7Cn2cc(C(N)CC3CCCCC3)nn2)O[C@@H]6Cn2cc(C(N)CC3CCCCC3)nn2)O[C@@H]5Cn2cc(C(N)CC3CCCCC3)nn2)O[C@@H]4Cn2cc(C(N)CC3CCCCC3)nn2)nn1 (some centres not stated) | 31% | 10 µM (≈ 23.7 µg/mL) | 20 µM (≈ 47.4 µg/mL) | 89% | 20 µM (≈ 47.4 µg/mL) | 20 µM (≈ 47.4 µg/mL) | 40 µM (≈ 94.8 µg/mL) | 3 µM (≈ 7.11 µg/mL) | 118% | 117% | 20 µM (≈ 47.4 µg/mL) | 10 µM (≈ 23.7 µg/mL) | 13% | 10 µM (≈ 23.7 µg/mL) | 20 µM (≈ 47.4 µg/mL) | -0.35 | 107%
2 | NCCCCCCCc1cn(C[C@H]2O[C@@H]3O[C@H]4[C@H](O)[C@@H](O)[C@@H](O[C@H]5[C@H](O)[C@@H](O)[C@@H](O[C@H]6[C@H](O)[C@@H](O)[C@@H](O[C@H]7[C@H](O)[C@@H](O)[C@@H](O[C@H]8[C@H](O)[C@@H](O)[C@@H](O[C@H]9[C@H](O)[C@@H](O)[C@@H](O[C@H]2[C@H](O)[C@H]3O)O[C@@H]9Cn2cc(CCCCCCCN)nn2)O[C@@H]8Cn2cc(CCCCCCCN)nn2)O[C@@H]7Cn2cc(CCCCCCCN)nn2)O[C@@H]6Cn2cc(CCCCCCCN)nn2)O[C@@H]5Cn2cc(CCCCCCCN)nn2)O[C@@H]4Cn2cc(CCCCCCCN)nn2)nn1 | 1% | > 42 µM | 21 µM (≈ 48 µg/mL) | 4% | > 42 µM | 42 µM (≈ 96 µg/mL) | > 42 µM | 5 µM (≈ 11.4 µg/mL) | 3% | 4% | 42 µM (≈ 96 µg/mL) | > 42 µM | 3% | 3 to 21 µM (≈ 6.85 to 48 µg/mL) | > 42 µM | -0.43 | 3%
3 | NC(Cc1ccccc1)c1cn(C[C@H]2O[C@@H]3O[C@H]4[C@H](O)[C@@H](O)[C@@H](O[C@H]5[C@H](O)[C@@H](O)[C@@H](O[C@H]6[C@H](O)[C@@H](O)[C@@H](O[C@H]7[C@H](O)[C@@H](O)[C@@H](O[C@H]8[C@H](O)[C@@H](O)[C@@H](O[C@H]9[C@H](O)[C@@H](O)[C@@H](O[C@H]2[C@H](O)[C@H]3O)O[C@@H]9Cn2cc(C(N)Cc3ccccc3)nn2)O[C@@H]8Cn2cc(C(N)Cc3ccccc3)nn2)O[C@@H]7Cn2cc(C(N)Cc3ccccc3)nn2)O[C@@H]6Cn2cc(C(N)Cc3ccccc3)nn2)O[C@@H]5Cn2cc(C(N)Cc3ccccc3)nn2)O[C@@H]4Cn2cc(C(N)Cc3ccccc3)nn2)nn1 (some centres not stated) | 4% | > 41 µM | 21 µM (≈ 48.9 µg/mL) | 3% | > 41 µM | 41 µM (≈ 95.4 µg/mL) | > 41 µM | 5 µM (≈ 11.6 µg/mL) | 4% | 4% | 21 µM (≈ 48.9 µg/mL) | 21 µM (≈ 48.9 µg/mL) | 5% | 21 µM (≈ 48.9 µg/mL) | > 41 µM | -0.67 | 6%
4 | CCCCCCC(N)c1cn(C[C@H]2O[C@@H]3O[C@H]4[C@H](O)[C@@H](O)[C@@H](O[C@H]5[C@H](O)[C@@H](O)[C@@H](O[C@H]6[C@H](O)[C@@H](O)[C@@H](O[C@H]7[C@H](O)[C@@H](O)[C@@H](O[C@H]8[C@H](O)[C@@H](O)[C@@H](O[C@H]9[C@H](O)[C@@H](O)[C@@H](O[C@H]2[C@H](O)[C@H]3O)O[C@@H]9Cn2cc(C(N)CCCCCC)nn2)O[C@@H]8Cn2cc(C(N)CCCCCC)nn2)O[C@@H]7Cn2cc(C(N)CCCCCC)nn2)O[C@@H]6Cn2cc(C(N)CCCCCC)nn2)O[C@@H]5Cn2cc(C(N)CCCCCC)nn2)O[C@@H]4Cn2cc(C(N)CCCCCC)nn2)nn1 (some centres not stated) | 37% | 10 µM (≈ 22.8 µg/mL) | 21 µM (≈ 48 µg/mL) | 101% | 21 µM (≈ 48 µg/mL) | 10 µM (≈ 22.8 µg/mL) | 42 µM (≈ 96 µg/mL) | 5 µM (≈ 11.4 µg/mL) | 118% | 113% | 10 µM (≈ 22.8 µg/mL) | 10 µM (≈ 22.8 µg/mL) | 10% | 3 to 10 µM (≈ 6.85 to 22.8 µg/mL) | 21 µM (≈ 48 µg/mL) | -0.18 | 109%
5 | O[C@@H]1[C@@H](O)[C@H]2O[C@H]3[C@H](O)[C@@H](O)[C@@H](O[C@H]4[C@H](O)[C@@H](O)[C@@H](O[C@H]5[C@H](O)[C@@H](O)[C@@H](O[C@H]6[C@H](O)[C@@H](O)[C@@H](O[C@H]7[C@H](O)[C@@H](O)[C@@H](O[C@H]8[C@H](O)[C@@H](O)[C@@H](O[C@@H]1[C@@H](Cn1cc(CNCCc9ccccc9)nn1)O2)O[C@@H]8Cn1cc(CNCCc2ccccc2)nn1)O[C@@H]7Cn1cc(CNCCc2ccccc2)nn1)O[C@@H]6Cn1cc(CNCCc2ccccc2)nn1)O[C@@H]5Cn1cc(CNCCc2ccccc2)nn1)O[C@@H]4Cn1cc(CNCCc2ccccc2)nn1)O[C@@H]3Cn1cc(CNCCc2ccccc2)nn1 | 3% | 10 µM (≈ 24.2 µg/mL) | 20 µM (≈ 48.5 µg/mL) | 7% | 40 µM (≈ 97 µg/mL) | 20 µM (≈ 48.5 µg/mL) | 40 µM (≈ 97 µg/mL) | 3 µM (≈ 7.27 µg/mL) | 40% | 23% | 10 µM (≈ 24.2 µg/mL) | 10 µM (≈ 24.2 µg/mL) | 3% | 3 to 5 µM (≈ 7.27 to 12.1 µg/mL) | 10 µM (≈ 24.2 µg/mL) | -0.13 | 12%
6 | NC(CCc1ccccc1)c1cn(C[C@H]2O[C@@H]3O[C@H]4[C@H](O)[C@@H](O)[C@@H](O[C@H]5[C@H](O)[C@@H](O)[C@@H](O[C@H]6[C@H](O)[C@@H](O)[C@@H](O[C@H]7[C@H](O)[C@@H](O)[C@@H](O[C@H]8[C@H](O)[C@@H](O)[C@@H](O[C@H]9[C@H](O)[C@@H](O)[C@@H](O[C@H]2[C@H](O)[C@H]3O)O[C@@H]9Cn2cc(C(N)CCc3ccccc3)nn2)O[C@@H]8Cn2cc(C(N)CCc3ccccc3)nn2)O[C@@H]7Cn2cc(C(N)CCc3ccccc3)nn2)O[C@@H]6Cn2cc(C(N)CCc3ccccc3)nn2)O[C@@H]5Cn2cc(C(N)CCc3ccccc3)nn2)O[C@@H]4Cn2cc(C(N)CCc3ccccc3)nn2)nn1 (some centres not stated) | 6% | > 40 µM | 20 µM (≈ 48.5 µg/mL) | 17% | 40 µM (≈ 97 µg/mL) | 20 µM (≈ 48.5 µg/mL) | 40 µM (≈ 97 µg/mL) | 5 µM (≈ 12.1 µg/mL) | 113% | 94% | 20 µM (≈ 48.5 µg/mL) | 20 µM (≈ 48.5 µg/mL) | 4% | 20 µM (≈ 48.5 µg/mL) | > 40 µM | -0.25 | 47%
